Experimental data published in ChEMBL document CHEMBL4049424, “Hydroxypyridinone and 5-Aminolaevulinic Acid Conjugates for Photodynamic Therapy” (J Med Chem, 2017).

How the values were obtained:
MCF7R = experiment: Phototoxicity in human doxorubicin resistant MCF7/R cells assessed as reduction in cell viability preincubated for 4 hrs followed by irradiation with blue light at 2.5 J/cm2 and subsequent incubation for 18 hrs measured after 24 hrs post treatment by MTT assay; assay type: functional; conditions: for CC50: light or radiation study, read-out: LD50 (the source's name)
Method in brief: (§1)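 Cells seeded ~5 × 10^4 per well, grown 48 h, washed with PBS, then 4 h with compound (five concentrations within 1–100 μM, triplicate, three untreated control wells per plate). Irradiated with blue light, peak ~420 nm, 2.5 J/cm². Medium replaced, cells kept a further 18 h. MTT read at A570 24 h after treatment; survival expressed as percentage of control. LD50 taken from two sets of experiments.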

[1] = Drug metabolism in human doxorubicin resistant MCF7/R cells assessed as formation of protoporphyrin 9 preincubated for 2 hrs followed by compound washout measured after 24 hrs by HPLC-based fluorescence analysis; assay type: ADME, cell-based; conditions: mcf7r
Method in brief: (§2)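 Cells given ALA or conjugate for 2 h at 37 °C, then fresh medium without compound. At 24 h, lysed in CelLytic (15 min, room temperature), scraped and spun 1800g for 10 min. Supernatant PpIX read by fluorescence at 405/635 nm and normalised per mg protein (BCA). Untreated blanks subtracted.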

KB [2] = experiment: Phototoxicity in human KB cells assessed as reduction in cell viability preincubated for 4 hrs followed by irradiation with blue light at 2.5 J/cm2 and subsequent incubation for 18 hrs measured after 24 hrs post treatment by MTT assay; assay type: functional; conditions: for CC50: light or radiation study, read-out: LD50 (the source's name); method in brief: as §1
KB [3] = experiment: Dark toxicity against human KB cells assessed as cell survival at 100 uM after 24 hrs by MTT assay; assay type: cell-based
[4] = Drug metabolism in human KB cells assessed as formation of protoporphyrin 9 preincubated for 2 hrs followed by compound washout measured after 24 hrs by HPLC-based fluorescence analysis; assay type: ADME, cell-based; method in brief: as §2
[5] = Drug metabolism in human doxorubicin resistant MCF7/R cells assessed as formation of protoporphyrin 9 at 1 to 100 uM after 6 hrs by fluorescence spectrometer relative to ALA; assay type: ADME, cell-based; conditions: mcf7r
Method in brief: (§3)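 MCF-7R monolayers exposed 6 h at 37 °C to ALA, conjugates or ALA hexyl/octyl esters at 1–100 μM in serum-free medium. PpIX emission at 635 nm (405 nm excitation; spectra 600–750 nm) read in wells. Untreated controls subtracted; mean of triplicates in arbitrary units.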

KB [6] = experiment: Dark toxicity against human KB cells at 200 uM preincubated for 4 hrs followed by compound washout measured after 24 hrs by MTT assay; assay type: cell-based
Method in brief: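 Dark toxicity in KB cells: 200 μM compound for 4 h with no light, removed, cells kept 24 h. Viability by MTT (2 h, A570 after DMSO solubilisation), given as % of untreated controls. Triplicate.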

MCF7 = experiment: Phototoxicity in human MCF7 cells assessed as reduction in cell viability preincubated for 4 hrs followed by irradiation with blue light at 2.5 J/cm2 and subsequent incubation for 18 hrs measured after 24 hrs post treatment by MTT assay; assay type: functional; conditions: for CC50: MCF7, light or radiation study, read-out: LD50 (the source's name); method in brief: as §1
[7] = Dark toxicity against human KB cells assessed as cell survival at 100 uM after 4 hrs by MTT assay; assay type: cell-based; conditions: read-out: Survival
Method in brief: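 Cells seeded ~5 × 10^4 per well, grown 48 h, washed with PBS, then exposed to compound in medium for 4 h without irradiation. Incubation then continued for 24 h after prodrug removal. Viability by MTT (1 mg/mL, 2 h), formazan dissolved in DMSO, A570, expressed as percentage of untreated control wells on the same plate. Triplicate.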

KB [8] = experiment: Dark toxicity against human KB cells preincubated for 4 hrs followed by compound washout measured after 24 hrs by MTT assay; assay type: cell-based
Method in brief: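 KB cells seeded ~5×10^4/well, grown 48 h, PBS-washed, then exposed to compound for 4 h without irradiation. Medium replaced and cells kept a further ~24 h. Survival by MTT (1 mg/mL in EMEM, 2 h), formazan dissolved in DMSO, A570, expressed as % of untreated control wells. Triplicate wells.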

[9] = Prodrug conversion in human KB cells assessed as accumulation of ALA at 100 uM after 2 hrs by HPLC-based fluorescence analysis relative to ALA; assay type: ADME, cell-based
Method in brief: (§4)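 KB or MCF-7R cells incubated 2 h with 100 μM ALA or conjugate, then extracted with CelLytic. Lysate ALA derivatised with acetylacetone/ethanol/water (15/45/40) plus 10% formaldehyde at 100 °C for 10 min. Analysed by C18 HPLC with fluorescence detection (excitation 370 nm, emission 460 nm) against spiked-lysate calibration. Normalised per mg protein.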

[10] = Drug metabolism in human KB cells assessed as formation of protoporphyrin 9 at 50 uM after 24 hrs by fluorescence spectrometer relative to ALA; assay type: ADME, cell-based
Method in brief: (§5)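 KB monolayers (48 h after seeding ~5×10^4/well) washed, then given prodrug or ALA at 50 μM in serum-free medium at 37 °C. PpIX fluorescence read in wells at 2, 4, 6 and 24 h, excitation 405 nm, emission 635 nm. Untreated wells subtracted for autofluorescence; mean intensity in arbitrary units, triplicate.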

[11] = Drug metabolism in human MCF7 cells assessed as formation of protoporphyrin 9 at 50 uM after 6 hrs by fluorescence spectrometer; assay type: ADME, cell-based; conditions: mcf7, 6 h
Method in brief: (§6)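 MCF-7 or MCF-7R cells incubated 6 h at 37 °C with 50 μM conjugate, or with 50 μM ALA and HPO as a 1:1 mixture, in serum-free medium. PpIX fluorescence read in wells at 405/635 nm, untreated-well values subtracted, triplicate.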

KB [12] = experiment: Phototoxicity in human KB cells assessed as cell survival at 10 uM preincubated for 4 hrs followed by irradiation with blue light at 2.5 J/cm2 and subsequent incubation for 18 hrs measured after 24 hrs post treatment by MTT assay relative to control; assay type: functional; conditions: light or radiation study, read-out: Survival; method in brief: as §1
[13] = Drug metabolism in human KB cells assessed as protoporphyrin 9 formation at 500 uM preincubated for 1 hr at 4 degC followed by compound washout and subsequent incubation for 4 hrs at 37 degC by fluorescence spectrometer; assay type: ADME, cell-based
Method in brief: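 KB cells exposed 1 h to 500 μM prodrug in clear medium at either 4 °C or 37 °C, plates foil-wrapped. Compound then removed, PBS rinse, fresh medium, both plates 4 h at 37 °C. PpIX read in wells at 405/635 nm after subtracting untreated wells.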

[14] = Drug metabolism in human doxorubicin resistant MCF7/R cells assessed as formation of protoporphyrin 9 after 6 hrs by fluorescence spectrometer; assay type: ADME, cell-based; conditions: mcf7r; method in brief: as §3
[15] = Drug metabolism in human KB cells assessed as formation of protoporphyrin 9 at 100 uM after 6 to 24 hrs by fluorescence spectrometer; assay type: ADME, cell-based
Method in brief: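 Time course in KB cells at 37 °C after 100 μM conjugate, ALA, or 1:1 ALA + HPO mixture in serum-free medium. Well PpIX fluorescence read at 405 nm excitation / 635 nm emission, control autofluorescence subtracted, triplicate means.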

[16] = Prodrug conversion in human doxorubicin resistant MCF7/R cells assessed as accumulation of ALA at 100 uM after 2 hrs by HPLC-based fluorescence analysis relative to ALA; assay type: ADME, cell-based; conditions: mcf7r; method in brief: as §4
[17] = Drug metabolism in human doxorubicin resistant MCF7/R cells assessed as formation of protoporphyrin 9 at 1 to 100 uM after 6 hrs by fluorescence spectrometer; assay type: ADME, cell-based; conditions: mcf7r
Method in brief: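 Cells seeded ~5 × 10^4 per well and grown 48 h, washed with PBS. Then 6 h at 37 °C with 1–100 μM prodrug in serum-free medium. PpIX fluorescence read with excitation 405 nm and emission 635 nm (scan 600–750 nm, 515 nm long-pass filter). Values are mean intensity in arbitrary units after subtracting no-prodrug control wells. Triplicate.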

[18] = Drug metabolism in human doxorubicin resistant MCF7/R cells assessed as formation of protoporphyrin 9 at 50 uM after 6 hrs by fluorescence spectrometer; assay type: ADME, cell-based; conditions: mcf7r; method in brief: as §6
[19] = Drug metabolism in human MCF7 cells assessed as formation of protoporphyrin 9 preincubated for 2 hrs followed by compound washout measured after 24 hrs by HPLC-based fluorescence analysis; assay type: ADME, cell-based; conditions: mcf7, 24 h; method in brief: as §2
[20] = Drug metabolism in human KB cells assessed as formation of protoporphyrin 9 at 50 uM after 2 to 24 hrs by fluorescence spectrometer; assay type: ADME, cell-based; method in brief: as §5
[21] = Drug metabolism in human doxorubicin resistant MCF7/R cells assessed as formation of protoporphyrin 9 at 100 uM after 6 hrs by fluorescence spectrometer; assay type: ADME, cell-based; conditions: mcf7r; method in brief: as §3

| Compound | Activity (MCF7R) | CC50 (MCF7R) [µM] | Drug metabolism [1] | Activity (KB [2]) | CC50 (KB [2]) [µM] | Activity (KB [3]) | Drug metabolism [4] | Activity (KB [6]) | Activity (MCF7) | CC50 (MCF7) [µM] | fold change (FC) [10] | Drug metabolism [11] | viability at 10 µM (KB [12]) [%] | Drug metabolism [13] | Drug metabolism [14] | Drug metabolism [15] | Flu intensity [17] [a.u.] | Drug metabolism [18] | Drug metabolism [19] | Drug metabolism [20] | also measured |
| --- | --- | --- | --- | --- | --- | --- | --- | --- | --- | --- | --- | --- | --- | --- | --- | --- | --- | --- | --- | --- | --- |
| CC(O)c1c(O)c(=O)ccn1CCCCCCOC(=O)CCC(=O)CN.Cl (stereo unspecified) | Dose-dependent effect | 8.4 | Metabolite_Detected | Dose-dependent effect | 24.1 | Non-Toxic | Metabolite_Detected | Non-Toxic | Dose-dependent effect | 16.6 | – | – | – | – | – | – | – | – | – | – | fold change (FC) [5]: > 10 |
| CCCCCCCCOC(=O)CCC(=O)CN | – | – | – | – | – | – | – | – | – | – | – | – | – | – | – | – | – | – | – | – | viability at 4 h, 100 µM [7]: 14%; Activity (KB [8]): Toxic |
| CCc1c(O)c(=O)ccn1CCCCCCCCCCOC(=O)CCC(=O)CN.Cl | Dose-dependent effect | 3.9 | Metabolite_Detected | Dose-dependent effect | 2.3 | Non-Toxic | Metabolite_Detected | Non-Toxic | Dose-dependent effect | 8.1 | 10.2 | Metabolite_Detected | < 6 | Metabolite_Detected | Dose-dependent effect | Metabolite_Detected | 2 to 25 | Metabolite_Detected | Metabolite_Detected | Metabolite_Detected | fold change (FC) [9]: 8; fold change (FC) [16]: 8 |
| CCc1c(O)c(=O)ccn1CCOC(=O)CCC(=O)CN.Cl | Dose-dependent effect | 122 | – | Dose-dependent effect | 115 | Non-Toxic | – | Non-Toxic | Dose-dependent effect | 124 | – | – | – | – | – | – | – | – | Metabolite_Detected | – | Drug metabolism [21]: Metabolite_Notdetected |
| CCc1c(O)c(=O)ccn1CCCCCCOC(=O)CCC(=O)CN.Cl | Dose-dependent effect | 8.1 | Metabolite_Detected | Dose-dependent effect | 5.2 | Non-Toxic | Metabolite_Detected | Non-Toxic | Dose-dependent effect | 13.4 | – | Metabolite_Detected | – | Metabolite_Detected | Dose-dependent effect | Metabolite_Detected | 2 to 25 | Metabolite_Detected | Metabolite_Detected | – | fold change (FC) [5]: > 15 |
| CCc1c(O)c(=O)ccn1CCCCCCCCCCCCOC(=O)CCC(=O)CN.Cl | Dose-dependent effect | 5.5 | Metabolite_Detected | Dose-dependent effect | 2.5 | Non-Toxic | Metabolite_Detected | Non-Toxic | Dose-dependent effect | 12.9 | 9.2 | Metabolite_Detected | < 6 | Metabolite_Detected | Dose-dependent effect | Metabolite_Detected | 2 to 25 | Metabolite_Detected | Metabolite_Detected | Metabolite_Detected | – |
| CCc1c(O)c(=O)ccn1CCCCCCCCOC(=O)CCC(=O)CN.Cl.Cl | Dose-dependent effect | 4.2 | Metabolite_Detected | Dose-dependent effect | 3.1 | Non-Toxic | Metabolite_Detected | Non-Toxic | Dose-dependent effect | 10.9 | 8 | Metabolite_Detected | < 6 | Metabolite_Detected | Dose-dependent effect | Metabolite_Detected | 2 to 25 | Metabolite_Detected | Metabolite_Detected | Metabolite_Detected | fold change (FC) [9]: 6; fold change (FC) [16]: 6 |
| CCc1c(O)c(=O)ccn1CCCCOC(=O)CCC(=O)CN.Cl | Dose-dependent effect | 61.2 | – | Dose-dependent effect | 65.1 | Non-Toxic | – | Non-Toxic | Dose-dependent effect | 76.5 | – | – | – | Metabolite_Detected | Dose-dependent effect | – | 2 to 25 | – | Metabolite_Detected | – | – |
| CNC(=O)c1c(O)c(=O)ccn1CCCCCCOC(=O)CCC(=O)CN.Cl | Dose-dependent effect | 104 | – | Dose-dependent effect | 108 | Non-Toxic | – | Non-Toxic | Dose-dependent effect | 113 | – | – | – | – | – | – | – | – | – | – | Drug metabolism [17]: Metabolite_Notdetected |
